# Results reported in ChEMBL document CHEMBL3593194, “BN/CC isosterism in borazaronaphthalenes towards phosphodiesterase 10A (PDE10A) inhibitors” (Bioorg Med Chem, 2015).
# Legend:
# [1] = Intrinsic clearance in rat liver microsomes; format: ADME; conditions: read-out: CLH (converted)
# [2] = biological target: T1, cAMP and cAMP-inhibited cGMP 3',5'-cyclic phosphodiesterase 10A (Homo sapiens, UniProt Q9Y233); assay: Inhibition of PDE10A (unknown origin) at 10 uM
# How it was run: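 Potency against PDE10A is given as the concentration giving 50% inhibition (IC50, nM). Where no IC50 was obtained, the value is percent inhibition at 10 μM.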
# [3] = biological target: T1, cAMP and cAMP-inhibited cGMP 3',5'-cyclic phosphodiesterase 10A; assay: Inhibition of PDE10A (unknown origin)
# [4] = biological target: T1, cAMP and cAMP-inhibited cGMP 3',5'-cyclic phosphodiesterase 10A; assay: Inhibition of PDE10A (unknown origin) at 2 uM
# T1 sequence (Q9Y233 whole entry): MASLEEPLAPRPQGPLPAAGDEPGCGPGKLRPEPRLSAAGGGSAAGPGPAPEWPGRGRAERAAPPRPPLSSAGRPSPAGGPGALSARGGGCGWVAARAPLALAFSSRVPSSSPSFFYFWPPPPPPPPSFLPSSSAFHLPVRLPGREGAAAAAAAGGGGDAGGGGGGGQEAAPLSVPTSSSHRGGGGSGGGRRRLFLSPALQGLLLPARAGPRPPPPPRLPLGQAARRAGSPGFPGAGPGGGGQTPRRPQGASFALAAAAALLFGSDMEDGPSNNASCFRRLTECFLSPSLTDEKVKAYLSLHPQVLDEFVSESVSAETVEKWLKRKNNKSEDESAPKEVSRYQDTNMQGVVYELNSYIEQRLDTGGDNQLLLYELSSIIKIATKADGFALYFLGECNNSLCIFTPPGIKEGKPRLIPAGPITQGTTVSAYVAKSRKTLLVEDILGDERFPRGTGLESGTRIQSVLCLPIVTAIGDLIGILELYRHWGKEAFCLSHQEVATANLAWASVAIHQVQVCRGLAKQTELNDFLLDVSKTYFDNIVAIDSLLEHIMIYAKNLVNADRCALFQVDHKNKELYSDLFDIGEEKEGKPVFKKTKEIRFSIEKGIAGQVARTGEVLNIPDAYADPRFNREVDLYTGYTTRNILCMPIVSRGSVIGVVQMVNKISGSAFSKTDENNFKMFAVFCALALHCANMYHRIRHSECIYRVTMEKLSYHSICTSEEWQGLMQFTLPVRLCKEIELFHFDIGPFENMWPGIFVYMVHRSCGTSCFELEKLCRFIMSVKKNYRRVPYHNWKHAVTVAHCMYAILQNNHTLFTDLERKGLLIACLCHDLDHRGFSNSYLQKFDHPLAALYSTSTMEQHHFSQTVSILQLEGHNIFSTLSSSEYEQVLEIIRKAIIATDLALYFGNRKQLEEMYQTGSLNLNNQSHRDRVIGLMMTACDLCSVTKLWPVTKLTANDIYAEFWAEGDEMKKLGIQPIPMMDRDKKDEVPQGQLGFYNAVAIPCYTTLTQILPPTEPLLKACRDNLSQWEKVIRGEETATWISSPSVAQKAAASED
structure (smiles),measurement,setting,value
CN(C(=O)c1cc(-c2ccccc2)n[nH]1)c1ccc(OCc2ccc3ccccc3c2)cc1,CLint scaled,[1],6.83 mL/min/kg
same,inhibition,[2],3%
CN(C(=O)c1cc(-c2ccccn2)[nH]n1)c1ccc(OCc2ccc3ccccc3c2)cc1,CLint scaled,[1],30 mL/min/kg
same,inhibition,[2],4%
CN(C(=O)c1ccc2ncsc2c1)c1ccc(OCB2C=Cc3ccccc3N2)cc1,CLint scaled,[1],73.3 mL/min/kg
same,inhibition,[2],45%
CN(C(=O)c1ccc2ncsc2c1)c1ccc(OCc2ccc3ccccc3c2)cc1,CLint scaled,[1],48.3 mL/min/kg
same,inhibition,[2],5%
CN(C(=O)c1csc(-c2cccnc2)n1)c1ccc(OCc2ccc3ccccc3c2)cc1,CLint scaled,[1],> 283 mL/min/kg
same,inhibition,[2],2%
Cn1cc(-c2ccncc2)c(-c2ccc(OCc3ccc4ccccc4c3)cc2)n1,CLint scaled,[1],83.3 mL/min/kg
same,inhibition,[2],25%
CN(C(=O)c1cc(-c2ccccc2)n[nH]1)c1ccc(OCB2C=Cc3ccccc3N2)cc1,IC50,[3],1800 nM
same,CLint scaled,[1],5.67 mL/min/kg
CN(C(=O)c1csc(-c2cccnc2)n1)c1ccc(OCB2C=Cc3ccccc3N2)cc1,IC50,[3],330 nM
same,CLint scaled,[1],> 283 mL/min/kg
CN(C(=O)c1ccncc1)c1ccc(OCc2ccc3ccccc3n2)cc1,CLint scaled,[1],15 mL/min/kg
Cn1cc(-c2ccncc2)c(-c2ccc(OCc3ccc4ccccc4n3)cc2)n1 [MARDEPODECT],CLint scaled,[1],31.7 mL/min/kg
CN(C(=O)c1csc(-c2cccnc2)n1)c1ccc(OCc2ccc3ccccc3n2)cc1,IC50,[3],170 nM
same,CLint scaled,[1],> 283 mL/min/kg
CN(C(=O)c1ccc2ncsc2c1)c1ccc(OCc2ccc3ccccc3n2)cc1,CLint scaled,[1],31.7 mL/min/kg
CN(C(=O)c1ccncc1)c1ccc(OCc2ccc3ccccc3c2)cc1,CLint scaled,[1],75 mL/min/kg
same,inhibition,[4],2%
CN(C(=O)c1cc(-c2ccccc2)n[nH]1)c1ccc(OCc2ccc3ccccc3n2)cc1,CLint scaled,[1],21.7 mL/min/kg
CN(C(=O)c1ccncc1)c1ccc(OCB2C=Cc3ccccc3N2)cc1,CLint scaled,[1],115 mL/min/kg
same,inhibition,[2],11%
CN(C(=O)c1cc(-c2ccccn2)n[nH]1)c1ccc(OCc2ccc3ccccc3n2)cc1,CLint scaled,[1],35 mL/min/kg
Cn1cc(-c2ccncc2)c(-c2ccc(OCB3C=Cc4ccccc4N3)cc2)n1,CLint scaled,[1],41.7 mL/min/kg
same,inhibition,[2],48%
CN(C(=O)c1cc(-c2ccccn2)[nH]n1)c1ccc(OCB2C=Cc3ccccc3N2)cc1,IC50,[3],64 nM
same,CLint scaled,[1],25 mL/min/kg
